Calls of active or inactive are those of the source. The calls are words filed in the database; no cut-off is given here.
Columns and labels:
[1] = target: T1, 1-aminocyclopropane-1-carboxylate synthase 5 (Arabidopsis thaliana, UniProt Q37001); experiment: Inhibition of Arabidopsis thaliana recombinant ACS5 expressed in Escherichia coli (BL21) assessed as oxidation of ACC to ethylene preincubated for 30 min measured after 10 min by gas chromatography
T1 sequence (Q37001 whole entry): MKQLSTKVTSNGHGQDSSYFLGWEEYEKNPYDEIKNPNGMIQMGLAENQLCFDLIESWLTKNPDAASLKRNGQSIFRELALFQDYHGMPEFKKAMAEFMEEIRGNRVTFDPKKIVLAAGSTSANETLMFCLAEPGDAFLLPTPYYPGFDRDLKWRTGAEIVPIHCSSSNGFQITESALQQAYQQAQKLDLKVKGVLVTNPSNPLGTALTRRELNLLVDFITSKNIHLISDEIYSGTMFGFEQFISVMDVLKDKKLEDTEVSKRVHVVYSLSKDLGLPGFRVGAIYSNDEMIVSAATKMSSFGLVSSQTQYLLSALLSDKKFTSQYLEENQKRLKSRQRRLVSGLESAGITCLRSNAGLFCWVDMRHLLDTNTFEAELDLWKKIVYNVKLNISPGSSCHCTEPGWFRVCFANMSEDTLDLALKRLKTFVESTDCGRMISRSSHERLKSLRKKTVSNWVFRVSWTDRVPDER
How it was run: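 His-tagged recombinant ACS5 expressed in E. coli (IPTG induction, 16°C, 18 h) and purified on a HisTrap column. Enzyme (1 μg) in 2 ml buffer A (pH 8.0) with 10 μM PLP and 250 μM SAM, plus graded compound or DMSO, for 30 min at 25°C. Stopped with HgCl2 and NaOH:bleach, which oxidize ACC to ethylene, quantified by GC against an ACC standard curve. Duplicate, repeated ≥3 times.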

Arabidopsis thaliana [2] = experiment: Inhibition of triple response phenotype in Arabidopsis thaliana seedlings expressing eto1-4 mutant and 5 x EBS::LUC by measuring hypocotyl elongation at 1 to 5 uM 3 days after germination in dark; type: functional, organism-based
How it was run: (§1)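 Etiolated eto1-4 seedlings grown 3 days in the dark at 22°C on 0.5xMS agar containing graded compound, STS or AVG, with DMSO control. Seeds bleach-sterilized and stratified 3–4 days at 4°C beforehand. Hypocotyl length measured from stereomicroscope images; means of n ≥30 seedlings.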

Arabidopsis thaliana [3] = experiment: Inhibition of triple response phenotype in Arabidopsis thaliana seedlings expressing eto2-1 mutant by measuring hypocotyl elongation at 10 to 30 uM 3 days after germination in dark; type: functional, organism-based
[4] = target: T1, 1-aminocyclopropane-1-carboxylate synthase 5; experiment: Uncompetitive inhibition of Arabidopsis thaliana recombinant ACS5 expressed in Escherichia coli (BL21) assessed as oxidation of ACC to ethylene by Lineweaver-Burk plot analysis
Arabidopsis thaliana [5] = experiment: Inhibition of triple response phenotype in Arabidopsis thaliana seedlings expressing eto1-4 mutant by measuring hypocotyl elongation at 10 uM 3 days after germination in dark; type: functional; details: 72 h
Arabidopsis thaliana [6] = experiment: Inhibition of ethylene biosynthesis in Arabidopsis thaliana eto1-4 expressing 5 x EBS::LUC assessed as decrease ethylene level at 10 uM 3 days after germination in dark relative to aminoethoxyvinylglycine; type: functional; details: 72 h
Arabidopsis thaliana [7] = experiment: Inhibition of triple response phenotype in Arabidopsis thaliana seedlings expressing ctr1-1 mutant by measuring hypocotyl elongation at 10 uM 3 days after germination in dark; type: functional, organism-based
Arabidopsis thaliana [8] = experiment: Inhibition of triple response phenotype in Arabidopsis thaliana seedlings expressing ctr1-1 mutant by measuring hypocotyl elongation up to 50 uM 3 days after germination in dark; type: functional, organism-based
Arabidopsis thaliana [9] = experiment: Inhibition of triple response phenotype in Arabidopsis thaliana seedlings expressing eto1-4 mutant by measuring hypocotyl elongation up to 50 uM 3 days after germination in dark; type: functional, organism-based
Arabidopsis thaliana [10] = experiment: Inhibition of triple response phenotype in Arabidopsis thaliana seedlings expressing 35S::EIN3 by measuring hypocotyl elongation up to 50 uM 3 days after germination in dark; type: functional, organism-based
Arabidopsis thaliana [11] = experiment: Inhibition of ethylene biosynthesis in Arabidopsis thaliana eto1-4 expressing 5 x EBS::LUC assessed as decrease ethylene level at 10 uM 3 days after germination in dark; type: functional, organism-based
Arabidopsis thaliana [12] = experiment: Inhibition of triple response phenotype in Arabidopsis thaliana seedlings expressing 35S::EIN3 by measuring hypocotyl elongation at 10 uM 3 days after germination in dark; type: functional, organism-based
Arabidopsis thaliana [13] = experiment: Inhibition of triple response phenotype in Arabidopsis thaliana seedlings expressing eto1-4 mutant and 5 x EBS::LUC by measuring hypocotyl elongation at 0.1 to 1 uM 3 days after germination in dark; type: functional, organism-based; how it was run: as §1
Arabidopsis thaliana [14] = experiment: Inhibition of triple response phenotype in Arabidopsis thaliana seedlings expressing eto1-4 mutant and 5 x EBS::LUC by measuring hypocotyl elongation at >5 uM 3 days after germination in dark; type: functional, organism-based; how it was run: as §1

`NCCO/C=C/C(N)C(=O)O` (centres undefined) [AMINOETHOXYVINYLGLYCINE] was tested, and the IC50 [1] was 700 nM, the inhibition (Arabidopsis thaliana [2]) was “Active” and the inhibition (Arabidopsis thaliana [3]) was “Active”. The Ki [4] was 15 nM and the inhibition at 10 µM (Arabidopsis thaliana [5]) was 100%.
Work on `CC1(C)CC(=O)c2cnc(Nc3ccccc3)nc2C1` yielded an inhibition at 10 µM (Arabidopsis thaliana [6]) of 77% and an inhibition at 10 µM (Arabidopsis thaliana [5]) of 29%.
In the case of `CC1(C)CC(=O)c2cnc(NC3CCCC3)nc2C1`, the inhibition (Arabidopsis thaliana [7]) is reported as “inactive”, the inhibition (Arabidopsis thaliana [8]) is reported as “inactive” and the IC50 [1] is reported as 7900 nM. The inhibition (Arabidopsis thaliana [9]) was “Active”, the inhibition (Arabidopsis thaliana [10]) was “inactive” and the inhibition (Arabidopsis thaliana [3]) was “Active”. The inhibition at 10 µM (Arabidopsis thaliana [6]) was 87%, the inhibition (Arabidopsis thaliana [11]) was “Active” and the inhibition at 10 µM (Arabidopsis thaliana [5]) was 55%. The inhibition (Arabidopsis thaliana [12]) was “inactive”.
In the case of `COc1ccc(C2CC(=O)c3cnc(Nc4ccccc4)nc3C2)cc1` (centres undefined), the inhibition (Arabidopsis thaliana [7]) is reported as “inactive”, the inhibition (Arabidopsis thaliana [8]) is reported as “inactive” and the inhibition (Arabidopsis thaliana [13]) is reported as “Active”. For the same molecule, the inhibition (Arabidopsis thaliana [14]) was “Active”, the inhibition (Arabidopsis thaliana [9]) was “Active” and the inhibition (Arabidopsis thaliana [10]) was “inactive”. For the same molecule, the inhibition (Arabidopsis thaliana [3]) was “Active”, the inhibition at 10 µM (Arabidopsis thaliana [6]) was 93% and the inhibition (Arabidopsis thaliana [11]) was “Active”. The Ki [4] was 23 nM, the inhibition at 10 µM (Arabidopsis thaliana [5]) was 77% and the inhibition (Arabidopsis thaliana [12]) was “inactive”.
For `O=S(O)(O)=S` [SILVER THIOSULFATE], the inhibition at 10 µM (Arabidopsis thaliana [5]; tested as the Ag salt or complex) was 84%.
Molecule `Cc1nc(Nc2ccccc2)nc2c1C(=O)CC(C)(C)C2` has an inhibition at 10 µM (Arabidopsis thaliana [6]) of 67%.
`CC1(C)CC(=O)c2cnc(NCc3ccccc3)nc2C1` gave an inhibition at 10 µM (Arabidopsis thaliana [6]) of 45%.
With `CC1(C)CC(=O)c2cnc(Nc3ccc(F)cc3)nc2C1` the inhibition at 10 µM (Arabidopsis thaliana [6]) was 36%.
`CCCCNc1ncc2c(n1)CC(c1ccccc1)CC2=O` (centres undefined) showed an inhibition at 10 µM (Arabidopsis thaliana [6]) of 92% and an inhibition at 10 µM (Arabidopsis thaliana [5]) of 43%.
In the case of `CC1CC(=O)c2cnc(Nc3ccccc3)nc2C1` (centres undefined), the inhibition at 10 µM (Arabidopsis thaliana [6]) is reported as 82% and the inhibition at 10 µM (Arabidopsis thaliana [5]) is reported as 28%.
Molecule `CCCCc1nc(N)nc2c1C(=O)CC(C)(C)C2` has an inhibition at 10 µM (Arabidopsis thaliana [6]) of 22%.
`CC1(C)CC(=O)c2cnc(NCc3ccc(F)cc3)nc2C1` was tested, and the inhibition at 10 µM (Arabidopsis thaliana [6]) was 69%.
With `Cc1ccc(C2CC(=O)c3cnc(NC4CCCC4)nc3C2)cc1` (centres undefined) the inhibition (Arabidopsis thaliana [7]) was “inactive”, the inhibition (Arabidopsis thaliana [8]) was “inactive” and the inhibition (Arabidopsis thaliana [13]) was “Active”. The inhibition (Arabidopsis thaliana [14]) was “Active”, the inhibition (Arabidopsis thaliana [9]) was “Active” and the inhibition (Arabidopsis thaliana [10]) was “inactive”. The inhibition (Arabidopsis thaliana [3]) was “Active”, the inhibition at 10 µM (Arabidopsis thaliana [6]) was 87% and the inhibition (Arabidopsis thaliana [11]) was “Active”. For the same molecule, the inhibition at 10 µM (Arabidopsis thaliana [5]) was 66% and the inhibition (Arabidopsis thaliana [12]) was “inactive”.
Molecule `Cc1nc(Nc2ccc(F)cc2)nc2c1C(=O)CC(C)(C)C2` has an inhibition at 10 µM (Arabidopsis thaliana [6]) of 9%.
`CC1CC(=O)c2cnc(NCc3ccccc3)nc2C1` (centres undefined) showed an inhibition at 10 µM (Arabidopsis thaliana [6]) of 54%.
`O=C1CC(c2ccccc2Cl)Cc2nc(NC3CCCC3)ncc21` (centres undefined) showed an inhibition at 10 µM (Arabidopsis thaliana [6]) of 91% and an inhibition at 10 µM (Arabidopsis thaliana [5]) of 54%.

From ChEMBL document CHEMBL3044571, “Identification of novel inhibitors of 1-aminocyclopropane-1-carboxylic acid synthase by chemical screening in Arabidopsis thaliana” (J Biol Chem, 2010)
